The source made the active and inactive calls. No cut-off for these calls is given here.
Tests used:
Assay type in all cases: cell-based
[1] = target: T1, Tubulin (Homo sapiens) (UniProt P68371+Q9H4B7+P0DPH7+P68366+Q13509+Q71U36+P04350+Q3ZCM7+P07437+P68363+Q9BQE3+Q6PEY2+Q13885+Q9BVA1+Q9BUF5); assay: Induction of microtubule aggregation in human KB-VIN cells at 1 uM measured after 24 hrs by DAPI staining based deconvolution fluorescence microscopic analysis
Outline: (§1)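 Cells on glass coverslips treated 24 h, fixed in 4% paraformaldehyde for 15 min, and permeabilized with 0.5% Triton X-100. Blocked in PBS/2% BSA, stained with anti-beta-tubulin (1:250) and Alexa 488 anti-mouse (1:250), and mounted with DAPI. Imaged by wide-field deconvolution microscopy.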

[2] = target: T1, Tubulin (Homo sapiens); assay: Induction of microtubule aggregation in human KB7D cells at 1 uM measured after 24 hrs by DAPI staining based deconvolution fluorescence microscopic analysis; outline: as §1
[3] = target: T1, Tubulin (Homo sapiens); assay: Induction of microtubule aggregation in human KB-VIN cells assessed as polymerized fraction at 0.01 uM measured after 16 hrs by SDS-PAGE analysis (reference value: 34%)
Outline: (§2)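 KB-Vin or KB-7D cells treated 16 h, then lysed 5 min at 37 °C in the dark in hypotonic buffer (1% NP-40, 1 mmol/L MgCl2, 2 mmol/L EGTA, 50 mmol/L Tris-HCl pH 6.8, protease inhibitors). Spun 13000 rpm, 10 min, room temperature. Soluble supernatant and resuspended polymerized pellet run on SDS-PAGE.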

[4] = target: T1, Tubulin (Homo sapiens); assay: Induction of microtubule aggregation in human KB-VIN cells assessed as polymerized fraction at 0.1 uM measured after 16 hrs by SDS-PAGE analysis (reference value: 34%); outline: as §2
[5] = target: T1, Tubulin (Homo sapiens); assay: Induction of microtubule aggregation in human KB-VIN cells assessed as polymerized fraction at 1 uM measured after 16 hrs by SDS-PAGE analysis (reference value: 34%); outline: as §2
[6] = target: T1, Tubulin (Homo sapiens); assay: Induction of microtubule aggregation in human KB7D cells assessed as polymerized fraction at 0.01 uM measured after 16 hrs by SDS-PAGE analysis (reference value: 34%); outline: as §2
[7] = target: T1, Tubulin (Homo sapiens); assay: Induction of microtubule aggregation in human KB7D cells assessed as polymerized fraction at 0.1 uM measured after 16 hrs by SDS-PAGE analysis (reference value: 34%); outline: as §2
[8] = target: T1, Tubulin (Homo sapiens); assay: Induction of microtubule aggregation in human KB7D cells assessed as polymerized fraction at 1 uM measured after 16 hrs by SDS-PAGE analysis (reference value: 34%); outline: as §2

CC(=O)O[C@H]1C(=O)[C@@]2(C)[C@H]([C@H](OC(=O)c3ccccc3)[C@]3(O)C[C@H](OC(=O)[C@H](O)[C@@H](NC(=O)c4ccccc4)c4ccccc4)C(C)=C1C3(C)C)[C@]1(OC(C)=O)CO[C@@H]1C[C@@H]2O
Activity [1]: Active
Activity [2]: Active
Activity [3]: 41.1%
Activity [4]: 45.9%
Activity [5]: 46.1%
Activity [6]: 45.9%
Activity [7]: 59.7%
Activity [8]: 61.5%

From ChEMBL document CHEMBL4680226, “Design, synthesis, and evaluation of N-phenyl-4-(2-phenylsulfonamido)-benzamides as microtubule-targeting agents in drug-resistant cancer cells, displaying HDAC inhibitory response” (Eur J Med Chem, 2020)
